A selection: hits, their analogues and other compounds. The true share with any hit is near 1.9%.
IDE inh: cellular human IDE inhibition. P14735. HEK cells, FAbetaB cleavage, fluorescence polarization. inhibition, % at 5.59 µM. 320,000 tested, 0.41% active. AID 434962;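 active = percent inhibition above the average of all tested compounds plus 3 SD, set per screening campaign, cut at about 16% in these data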;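 also: IDE supplied by intact live HEK cells; FP after avidin binding of uncleaved biotin substrate so inhibition keeps polarization high; 0% = DMSO wells and 100% = 60 µM reference IDE inhibitor Ii1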
UBC13 inh: inhibitors of human UBC13 polyubiquitin chain formation; P61088; inhibition, % at 20 µM; TR-FRET; 330,000 tested, 0.47% active; in the data active = inhibition above about 45%, passing the limit was not always enough
Target sequence (P61088 whole entry, looked up): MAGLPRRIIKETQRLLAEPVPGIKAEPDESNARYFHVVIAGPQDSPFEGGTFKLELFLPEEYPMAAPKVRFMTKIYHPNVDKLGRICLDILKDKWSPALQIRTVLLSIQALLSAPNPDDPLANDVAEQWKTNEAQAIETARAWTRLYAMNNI
procasp3 activ: activates human procaspase-3 | P42574 | recombinant procaspase-3 D3A, Ac-DEVD-pNA absorbance 405 nm | activation, % at 8.5 µM | 330,000 tested, 0.11% active | AID 463141;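 active = activation above the mean of all tested compounds plus 3 SD, cut at about 21% in these data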;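 also: 0% = DMSO alone and 100% = DMSO wells spiked with extra 5 µM PC-3 D3A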
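Assay system – Procaspase-3 D3A mutant · Benchmarks – DMSO low control, extra-enzyme high control · Technique – 405 nm absorbance of p-nitroaniline, reads at 0 and 120 min · Doses – 8.5 µM nominal · Measure – % activation between DMSO and enzyme-spiked controls · Also added – Ac-DEVD-pNA chromogenic peptide substrate · Schedule – 1 h compound preincubation, 2 h substrate hydrolysis at 25 °C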
IDE cell activ: activators of human insulin-degrading enzyme in cells; P14735; HEK cells, FAbeta-B cleavage, fluorescence polarization; 0% vehicle, 100% cell-free pure enzyme wells; activation, % at 5.96 µM; 340,000 tested, 0.073% active;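 active = activation above the mean of all tested compounds plus 3 SD, set per screening campaign, cut at about 17% in these data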
PHOSPHO1 inh: blocks human PHOSPHO1 phosphatase activity; recombinant PHOSPHO1, absorbance phosphatase assay; Q8TCT1; inhibition, % at 13.3 µM; 290,000 tested, 1.1% active; in the data active = inhibition above about 60%
procasp7 counter: counter-screen: procaspase-7 (human) activation. activation, % at 8.5 µM. recombinant procaspase-7, Ac-DEVD-pNA absorbance 405 nm; D23A/D198A/D206A triple mutant, cannot self-cleave; scale: DMSO 0, 5 µM enzyme 100. P55210. 330,000 tested, 0.093% active;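 active = percent activation above the screen-wide mean plus 3 SD, cut at about 25% in these data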
Target sequence (P55210 whole entry D23A/D198A/D206A): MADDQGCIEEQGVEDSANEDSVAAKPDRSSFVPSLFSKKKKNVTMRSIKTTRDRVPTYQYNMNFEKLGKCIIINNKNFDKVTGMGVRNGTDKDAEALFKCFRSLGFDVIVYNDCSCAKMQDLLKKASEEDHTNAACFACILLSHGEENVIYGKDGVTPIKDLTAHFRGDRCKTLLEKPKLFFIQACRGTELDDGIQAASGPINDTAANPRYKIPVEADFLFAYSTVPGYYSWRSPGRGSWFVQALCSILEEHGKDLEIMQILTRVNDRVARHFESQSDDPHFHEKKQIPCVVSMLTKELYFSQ
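Assay system: Uncleavable procaspase-7 mutant enzyme / Input: 2 µM procaspase-7 mutant as dispensed / Dosing: single nominal 8.5 µM compound dose, 0.8% DMSO final / Timing: 1 h enzyme–compound preincubation and 2 h substrate reaction, both 25 °C / Detection: p-Nitroaniline absorbance at 405 nm, read at 0 and 120 min / Replication: singlicate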
proCasp7 act trip: activates human procaspase-7, counter-screen for procaspase-3 activators; activation, % at 8.5 µM; recombinant procaspase-7, Ac-DEVD-pNA absorbance; asp23/198/206-to-Ala mutant, cannot self-cleave; shares compounds with procasp3 activ; AID 488941; 210 tested, under 10 active;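 active = mean activation above a set limit taken from an earlier procaspase-7 screen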;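 also: 0% = DMSO wells and 100% = DMSO plus 5 µM procaspase-7 enzyme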
proCasp3 confirm: procaspase-3 (human) activation, confirmed | shares compounds with procasp3 activ | recombinant PC-3 D3A, Ac-DEVD-pNA absorbance 405 nm; 100% is higher-enzyme control | activation, % at 8.5 µM | 210 tested, 10% active;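 active = mean activation above a set limit carried over from the earlier primary screen, cut at about 22% in these data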
An asterisk follows results filed as active; . = no result shown.

SMILES	IDE inh	UBC13 inh	procasp3 activ	IDE cell activ	PHOSPHO1 inh	procasp7 counter	proCasp7 act trip	proCasp3 confirm
CNC(=O)c1c(NC(=O)c2cccc(C)c2)sc2c1CCC2	1.8	-2.7	28.9*	1.1	23.9	-226.4	-3.0	-1.8
CC(=O)c1ccc2c(c1)C1C=CCC1C(c1ccncc1)N2 (stereo unspecified)	4.2	-16.2	-0.3	3.7	47.8	-11.1	.	.
Cc1ccc(N2CCN(CC(O)COc3ccccc3)CC2)cc1 (stereo unspecified)	0.7	5.9	27.6*	5.3	-15.7	6.2	3.3	2.3
CCCNC(=O)c1ccc2c(=O)c(O)c(-c3ccc(C)cc3)[nH]c2c1	-2.3	-0.6	99.8*	-0.6	35.3	20.0	21.2	28.5*
N=c1oc2ccccc2cc1-c1nc(-c2ccccc2)cs1	8.7	11.3	43.3*	0.0	3.0	20.6	-21.1	-14.8
COc1cc2cc(C(c3nnnn3Cc3ccc(F)cc3)N3CCCCCC3)c(=O)[nH]c2cc1OC (stereo unspecified)	-2.2	11.7	-9.0	3.1	-11.7	0.1	.	.
CCCNC(=O)c1ccc2c(=O)c(O)c(-c3ccc(OC)cc3)[nH]c2c1	-3.4	4.6	118.8*	0.0	26.5	-2.0	-1.8	0.5
CCCc1[nH]nc2c1C(c1cccc(OC(=O)c3ccco3)c1)C(C#N)=C(N)O2 (stereo unspecified)	2.4	6.7	21.3*	-6.1	0.1	9.2	0.1	3.7
O=c1c(O)c(-c2cccs2)oc2ccccc12	-18.0	3.5	26.6*	-85.0	3.5	14.8	1.1	4.8
Cc1nc(SCC(=O)Nc2c(C)n(C)n(-c3ccccc3)c2=O)c(C#N)c(C)c1C	-4.5	12.0	0.0	2.5	.	-1.2	.	.
C=C(C)CSc1nnc2n(N)c(=O)c3ccccc3n12	-0.9	-4.2	21.6*	-2.4	4.9	4.8	0.1	3.7
COCCn1c(N)c(C(=O)NCc2cccs2)c2nc3ccccc3nc21	8.9	21.4	64.3*	-0.8	-1.5	-1.1	-21.2	-16.0
O=C(N/N=C/c1ccsc1)c1c[nH]c2ccccc12	-2.9	-5.4	4.3	0.4	42.7	-0.9	.	.
COc1ccccc1[C@H]1C(c2ccc(F)cc2)=NN(c2ccccc2)[C@@H]1CO	.	.	10.4	-1.4	.	13.2	.	.
CCc1noc(C)c1C(=O)N(Cc1ccccc1)c1c(N)n(CCOC)c(=O)[nH]c1=O	2.2	2.3	-6.7	3.2	.	9.6	.	.
CC[C@]12C(=O)N(C)C[C@H]([C@@H]3C(=O)N(C)C(=O)[C@@H]31)N2C(=O)c1ccc(C(C)(C)C)cc1	.	.	.	4.9	.	.	.	.
COc1ccc(-n2cc(CNC3CCN(C)CC3)c(-c3cccc(F)c3)n2)cc1	9.8	14.3	1.4	2.5	10.9	0.8	.	.
CC1(C)Cc2c(cnn2-c2ccc(F)cc2)C(NC(=O)c2ccc(=O)oc2)C1 (stereo unspecified)	-1.5	0.9	0.3	1.8	61.0*	-2.3	.	.
CCCCCOc1ccc(NC2=CC(=O)CCC2)cc1	3.6	-10.6	23.8*	2.2	6.9	21.2	0.2	4.5
CCCCC(=O)N/N=C/c1ccc(Sc2cccc3cccnc23)o1	-1.1	0.7	-2.5	5.6	-24.5	-1.3	.	.
Cc1cc(=O)[nH]c2ccccc12	1.0	-4.4	1.6	1.1	21.6	5.9	.	.
CC1(C)CC(=O)C2=C(C1)c1c(ccc3ccccc13)NC2c1ccc(Br)o1 (stereo unspecified)	-1.2	2.0	29.4*	3.2	8.5	16.0	31.0*	3.6
